Experimental findings from ChEMBL document CHEMBL4316620, “Dihydropyrrolones as bacterial quorum sensing inhibitors” (Bioorg Med Chem Lett, 2019) are described below.

The nature of test [1]: Inhibition of quorum sensing system in Pseudomonas aeruginosa MH602 PlasB::gfp at 31.25 uM incubated for 15 hrs by GFP reporter gene assay. In a few lines: (§1)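 Reporter strain P. aeruginosa PlasB::gfp (PAMH602) makes its own AHL; lasB promoter drives GFP-ASV. Cultures incubated with compound over 250–31.25 µM at 37 °C for 15 h, then GFP fluorescence read at 535 nm. QSI expressed as % relative to untreated PAMH602 negative control. Furanone positive control.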
Background: Reporter assays use an easily measured gene product as a stand-in for the process of interest.

The test system of test [2] is Pseudomonas aeruginosa. Kind of test: Inhibition of biofilm formation in Pseudomonas aeruginosa PAO1 at 250 uM incubated for 6 hrs by crystal violet staining based method. It is filed as functional. As to conditions: PAO1, 6 h. A digest of the protocol:
(§2)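 P. aeruginosa PA01 biofilm. Cultures grown with or without test compound for 6 h. Biofilm biomass quantified by crystal violet staining (OD550). % inhibition calculated relative to DMSO control.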

The test system of test [3] is Pseudomonas aeruginosa. Put plainly: Toxicity in Pseudomonas aeruginosa MH602 PlasB::gfp assessed as inhibition of bacterial growth at 250 uM incubated for 15 hrs by spectrophotometry. It is filed as organism-based. The conditions noted are these: MH602, 15 h, read-out: GI.
Test [4] is described as follows: Inhibition of quorum sensing system in Pseudomonas aeruginosa MH602 PlasB::gfp at 62.5 uM incubated for 15 hrs by GFP reporter gene assay. In a few lines:
as §1

Test [5] has as its system Pseudomonas aeruginosa. Put plainly: Toxicity in Pseudomonas aeruginosa MH602 PlasB::gfp assessed as inhibition of bacterial growth at 62.5 uM incubated for 15 hrs by spectrophotometry. It is filed as organism-based. As to conditions: MH602, 15 h, read-out: GI.
Test [6] concerns Pseudomonas aeruginosa. Kind of test: Toxicity in Pseudomonas aeruginosa MH602 PlasB::gfp assessed as inhibition of bacterial growth at 31.25 uM incubated for 15 hrs by spectrophotometry. It is filed as organism-based. The conditions noted are these: MH602, 15 h, read-out: GI.
Test [7] is described as follows: Inhibition of quorum sensing system in Pseudomonas aeruginosa MH602 PlasB::gfp at 250 uM incubated for 15 hrs by GFP reporter gene assay. In a few lines:
as §1

Test [8] has as its system Pseudomonas aeruginosa. Kind of test: Inhibition of biofilm formation in Pseudomonas aeruginosa PAO1 at 62.5 uM incubated for 6 hrs by crystal violet staining based method. The format is functional. The conditions noted are these: PAO1, 6 h. In a few lines:
as §2

The nature of test [9]: Inhibition of quorum sensing system in Pseudomonas aeruginosa MH602 PlasB::gfp at 125 uM incubated for 15 hrs by GFP reporter gene assay. A digest of the protocol: as §1
Test [10] has as its system Pseudomonas aeruginosa. Kind of test: Toxicity in Pseudomonas aeruginosa MH602 PlasB::gfp assessed as inhibition of bacterial growth at 125 uM incubated for 15 hrs by spectrophotometry. As to conditions: MH602, 15 h, read-out: GI. It is filed as organism-based.

Structures are written as SMILES. Bounds are passed on as bounds.

As to `C=C1C(c2ccc(Br)cc2)=CC(=O)N1c1ccsc1`, the inhibition in test [1] is 49.9%; in test [4], 59.9%; in [7] it was 86%; in test [9] it was 75%. In addition, the inhibition at 250 µM was 87.4% in the test with Pseudomonas aeruginosa [2] and above 30% in the test on Pseudomonas aeruginosa [3]. Also, the values for the inhibition at 62.5 µM in the test on Pseudomonas aeruginosa [5] and in the test with Pseudomonas aeruginosa [8] were at most 15% and 47%, respectively. In addition, in the test on Pseudomonas aeruginosa [6], the inhibition at 31.25 µM was at most 15%. The inhibition at 125 µM with Pseudomonas aeruginosa [10] was 15 to 30%.

Turning to `C=C1C(c2ccccc2F)=CC(=O)N1c1ccc(C)cc1`, the inhibition in test [1] is 29.6%; in test [4] it was 53.3%; in [7], 65%; in [9], 62.8%. Moreover, the inhibition at 250 µM in the test with Pseudomonas aeruginosa [2] was 49.3%; in the test on Pseudomonas aeruginosa [3], at most 15%. In addition, the inhibition at 62.5 µM in the test on Pseudomonas aeruginosa [5] was at most 15%. For the same molecule, the inhibition at 31.25 µM with Pseudomonas aeruginosa [6] is at most 15%. Besides, in the test on Pseudomonas aeruginosa [10], the inhibition at 125 µM is at most 15%.

Turning to `C=C1NC(=O)C=C1c1ccc(C(=O)O)cc1`, the inhibition amounted to 19.6% in test [1], 33.6% in [4], 68% in test [7] and 50.8% in [9]. Further, the inhibition at 250 µM in the test with Pseudomonas aeruginosa [2] was 12.9%; with Pseudomonas aeruginosa [3], at most 15%. Moreover, in the test on Pseudomonas aeruginosa [5], the inhibition at 62.5 µM was at most 15%. Moreover, the inhibition at 31.25 µM with Pseudomonas aeruginosa [6] is at most 15%. Moreover, in the test on Pseudomonas aeruginosa [10], the inhibition at 125 µM is at most 15%.

`C=C1NC(=O)C=C1c1cccc(C(F)(F)F)c1`: the inhibition stood at 35.4% in test [1], 57.1% in test [4], 74.4% in [7] and 67.9% in test [9]. Moreover, the inhibition at 250 µM was 50.3% in the test on Pseudomonas aeruginosa [2] and at most 15% in the test with Pseudomonas aeruginosa [3]. Further, the inhibition at 62.5 µM with Pseudomonas aeruginosa [5] was at most 15%. The inhibition at 31.25 µM with Pseudomonas aeruginosa [6] was at most 15%. In addition, the inhibition at 125 µM in the test with Pseudomonas aeruginosa [10] was at most 15%.

For `O=C1C=C(c2ccc(Cl)cc2)CN1`, the inhibition in test [1] was found to be 22.6%; in test [4], 26.4%; in test [7], 61.5%; in test [9], 42.7%. Also, the inhibition at 250 µM in the test with Pseudomonas aeruginosa [2] was 9.6%; in the test on Pseudomonas aeruginosa [3], at most 15%. Moreover, in the test on Pseudomonas aeruginosa [5], the inhibition at 62.5 µM was at most 15%. Moreover, in the test on Pseudomonas aeruginosa [6], the inhibition at 31.25 µM was at most 15%. The inhibition at 125 µM in the test with Pseudomonas aeruginosa [10] was at most 15%.

For the molecule `C=C1NC(=O)C=C1c1ccc(Br)cc1`, the inhibition stood at 63.1% in [1], 66.9% in [4], 82.3% in test [7] and 75.2% in [9]. Moreover, the inhibition at 250 µM in the test on Pseudomonas aeruginosa [2] is 62.5%; in the test on Pseudomonas aeruginosa [3], 15 to 30%. The inhibition at 62.5 µM with Pseudomonas aeruginosa [5] is at most 15%. In the test with Pseudomonas aeruginosa [6], the inhibition at 31.25 µM is at most 15%. In addition, the inhibition at 125 µM with Pseudomonas aeruginosa [10] was at most 15%.

As to `C=C1C(c2ccccc2F)=CC(=O)N1c1cccc(Cl)c1`, the inhibition is 38.7% in test [1], 49.6% in test [4], 64.4% in [7] and 57.3% in test [9]. The values for the inhibition at 250 µM in the test with Pseudomonas aeruginosa [2] and with Pseudomonas aeruginosa [3] were 46.9% and at most 15%, respectively. The inhibition at 62.5 µM with Pseudomonas aeruginosa [5] is at most 15%. In addition, the inhibition at 31.25 µM in the test with Pseudomonas aeruginosa [6] was at most 15%. In addition, in the test with Pseudomonas aeruginosa [10], the inhibition at 125 µM was at most 15%.

Turning to `O=C1C=C(Br)/C(=C/Br)O1`, the inhibition was 65.9% in [1], 77% in test [4], 87.5% in [7] and 83.1% in test [9]. For the same molecule, the values for the inhibition at 250 µM in the test with Pseudomonas aeruginosa [2] and in the test on Pseudomonas aeruginosa [3] were 87.9% and above 30%, respectively. The inhibition at 62.5 µM with Pseudomonas aeruginosa [5] was above 30%. Further, in the test with Pseudomonas aeruginosa [6], the inhibition at 31.25 µM was 15 to 30%. The inhibition at 125 µM in the test on Pseudomonas aeruginosa [10] was above 30%.

As for `O=C1C=C(c2ccccc2)CN1`, the inhibition in test [1] is 31.7%; in test [4], 32.4%; in test [7], 57.7%; in [9], 60.8%. The inhibition at 250 µM with Pseudomonas aeruginosa [2] is 14.4%; in the test with Pseudomonas aeruginosa [3], at most 15%. In addition, the inhibition at 62.5 µM in the test with Pseudomonas aeruginosa [5] is at most 15%. Besides, the inhibition at 31.25 µM in the test with Pseudomonas aeruginosa [6] is at most 15%. The inhibition at 125 µM with Pseudomonas aeruginosa [10] was at most 15%.

Turning to `C=C1C(c2ccc(Br)cc2)=CC(=O)N1c1ccc(Cl)cc1`, the inhibition was found to be 7.39% in [1], 44.9% in test [4], 52.4% in [7] and 50.3% in test [9]. The figures for the inhibition at 250 µM with Pseudomonas aeruginosa [2] and in the test on Pseudomonas aeruginosa [3] were 43.8% and at most 15%, respectively. In the test on Pseudomonas aeruginosa [5], the inhibition at 62.5 µM is at most 15%. In addition, the inhibition at 31.25 µM in the test on Pseudomonas aeruginosa [6] was at most 15%. In addition, in the test on Pseudomonas aeruginosa [10], the inhibition at 125 µM is at most 15%.

On to `C=C1C(c2ccc(Br)cc2)=CC(=O)N1c1ccc(F)cc1`, for which the inhibition stood at 9.23% in test [1], 34.5% in test [4], 57.9% in test [7] and 49.7% in test [9]. Besides, the results for the inhibition at 250 µM in the test with Pseudomonas aeruginosa [2] and in the test on Pseudomonas aeruginosa [3] were 27.7% and at most 15%, respectively. Further, the inhibition at 62.5 µM with Pseudomonas aeruginosa [5] is at most 15%. The inhibition at 31.25 µM in the test with Pseudomonas aeruginosa [6] was at most 15%. Moreover, the inhibition at 125 µM in the test with Pseudomonas aeruginosa [10] is at most 15%.

With `C=C1C(c2ccc(Br)cc2)=CC(=O)N1c1ccc(OC)cc1`, the inhibition in [1] is 14.4%; in [4], 32.1%; in [7], 73.3%; in [9] it was 61.8%. The inhibition at 250 µM in the test on Pseudomonas aeruginosa [2] is 54.9%; in the test on Pseudomonas aeruginosa [3], at most 15%. The inhibition at 62.5 µM with Pseudomonas aeruginosa [5] is at most 15%. Further, in the test on Pseudomonas aeruginosa [6], the inhibition at 31.25 µM is at most 15%. Moreover, the inhibition at 125 µM in the test with Pseudomonas aeruginosa [10] is at most 15%.

As to `O=C1C=C(c2cccc(F)c2)CN1`, the inhibition in test [1] was 22.4%; in test [4] it was 24%; in test [7], 67.2%; in test [9], 45.5%. Further, the inhibition at 250 µM in the test on Pseudomonas aeruginosa [2] is 21.4%; in the test on Pseudomonas aeruginosa [3], at most 15%. In the test with Pseudomonas aeruginosa [5], the inhibition at 62.5 µM was at most 15%. For the same molecule, the inhibition at 31.25 µM in the test with Pseudomonas aeruginosa [6] was at most 15%. Further, the inhibition at 125 µM in the test with Pseudomonas aeruginosa [10] is at most 15%.

Consider `C=C1NC(=O)C=C1c1ccc(OC)cc1`, for which the inhibition is 37% in test [1], 44.5% in [4], 74.4% in test [7] and 62.7% in test [9]. In addition, the figures for the inhibition at 250 µM in the test on Pseudomonas aeruginosa [2] and in the test on Pseudomonas aeruginosa [3] were 38.8% and 15 to 30%, respectively. Besides, the inhibition at 62.5 µM in the test with Pseudomonas aeruginosa [5] is at most 15%. For the same molecule, the inhibition at 31.25 µM with Pseudomonas aeruginosa [6] was at most 15%. Moreover, the inhibition at 125 µM in the test with Pseudomonas aeruginosa [10] is at most 15%.
